Results as given in ChEMBL document CHEMBL5113523, “Discovery of Cyclic Peptide Inhibitors Targeting PD-L1 for Cancer Immunotherapy” (J Med Chem, 2022).
Calls of active or inactive are those of the source. The rule behind the calls is not given here. Bridge positions count the residues as written; N and C are the ends. Peptide text beside a SMILES is read from it.

How the values were obtained:
[1] = biological target: T1, Programmed cell death protein 1/Programmed cell death 1 ligand 1 (Homo sapiens, UniProt Q9NZQ7); test: Inhibition of human recombinant PD-1/PD-L1 interaction preincubated with compound for 2 hrs followed by PD-1 protein addition and measured after 1.5 hrs by inhibitor screening ELISA assay pair kit method; format: protein-complex assay
How it was run: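 Plates coated with 100 ng recombinant human PD-L1 at 4°C for 16 h, washed with PBS pH 7.2-7.4, then blocked with 2% BSA for 1.5 h at 37°C. Peptides added at set concentrations for 2 h at 37°C, then biotinylated PD-1 for 1.5 h. Detection with streptavidin-HRP and chromogenic substrate, stopped with 2N H2SO4. A450 referenced to 540 nm. Mean ± SD, n = 3.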

[2] = biological target: Programmed cell death protein 1/Programmed cell death 1 ligand 1 (Mus musculus, UniProt Q9EP73); test: Inhibition of mouse recombinant PD-1/PD-L1 interaction preincubated with compound for 2 hrs followed by PD-1 protein addition and measured after 1.5 hrs by inhibitor screening ELISA assay pair kit method; format: protein-complex assay
How it was run: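 Plate-based ELISA. Mouse PD-L1 (100 ng) coated for 16 h at 4 °C, then blocked with 2% BSA for 1.5 h at 37 °C. Peptide added for 2 h at 37 °C, then biotinylated mouse PD-1 for 1.5 h. Detection with streptavidin-HRP and chromogenic substrate, stopped with 2N H2SO4; OD450 referenced to OD540. IC50 determined; mean ± SD, n = 3.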

[3] = biological target: T1, Programmed cell death protein 1/Programmed cell death 1 ligand 1; test: Inhibition of human PD-1/PD-L1 interaction by surface plasmon resonance analysis; format: protein-complex assay
How it was run: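 Competitive SPR with PD-1 immobilised on the chip. Various peptide concentrations were preincubated with human PD-L1 in running buffer, then injected. PD-L1 alone was injected as the control. Blocking was taken from the drop in SPR response relative to that control. Mean ± SD, n = 3.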

[4] = biological target: Programmed cell death 1 ligand 1 (Homo sapiens) (UniProt Q9NZQ7); test: Binding affinity to PD-L1 overexpressing in human MDA-MB-231 cells at 25 to 100 nM incubated for 1 hr by flow cytometry analysis; format: cell-based; conditions: dose 25-100 nM
How it was run: (§1)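 Cells detached with enzyme-free dissociation buffer, suspended in PBS at 1×10^6 cells/mL, incubated with Cy5-labelled peptide at various concentrations for 1 h at 37 °C under slow rotation. Cells spun at 300g for 10 min, washed, resuspended in PBS and read by flow cytometry. PD-L1 knockout MDA-MB-231 served as the negative cell line. Mean ± SD, n = 3.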

[5] = biological target: Programmed cell death 1 ligand 1 (Homo sapiens) (UniProt Q9NZQ7); test: Binding affinity to PD-L1 overexpressing in human DU-145 cells at 25 to 100 nM incubated for 1 hr by flow cytometry analysis; format: cell-based; conditions: dose 25-100 nM; how it was run: as §1
[6] = biological target: Programmed cell death 1 ligand 1 (Homo sapiens) (UniProt Q9NZQ7); test: Binding affinity to PD-L1 deficient in human MCF7 cells at 25 to 100 nM incubated for 1 hr by flow cytometry analysis; format: cell-based; conditions: dose 25-100 nM
[7] = Production against apoptosis in human PBMC cells cocultured with DU-145 cells assessed as reduction in apoptosis of T cells at 10 uM measured after 24 hrs by annexin V-FITC/PI staining based FACScalibur flow cytometry (reference value: 24.5%); format: functional; parameters: scale not given: the % may be the effect or the level left
[8] = Production against apoptosis in human PBMC cells cocultured with DU-145 cells assessed as increase in IFNgamma level in CD8+ T cell at 10 uM measured after 24 hrs by FACScalibur flow cytometry (reference value: 1.3%); format: functional
[9] = Production against apoptosis in human PBMC cells cocultured with DU-145 cells assessed as increase in IFNgamma level in CD4+ T cell at 10 uM measured after 24 hrs by FACScalibur flow cytometry (reference value: 1.3%); format: functional
[10] = Stability of the compound in 50% human serum assessed as half life measured upto 200 mins by LC-MS/MS analysis; format: ADME, cell-free
How it was run: (§2)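 Peptide incubated in 50% human serum at 37 °C. Aliquots taken at set time points up to 3 h and the intact peptide quantified by LC-MS/MS. Mean ± SD, n = 3.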

CT26 [11] = test: Antitumor activity against mouse CT26 cells implanted in BALB/c mouse syngeneic model at 0.5 mg/kg, ip administered daily starting from day 10 post inoculation and measured on day 18; format: functional, organism-based; conditions: time 9.0 day
How it was run: (§3)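 Balb/c mice (4 male + 4 female per group) implanted subcutaneously in right flank with ~1×10^6 CT26 cells; treatment began when tumors reached 200-250 mm3. Daily intraperitoneal dosing days 10–18, saline vehicle control group. Caliper volume = 1/2 × length × width2. TGI (%) = [1 − RTV treated/RTV control] × 100, RTV = day-18 volume / day-10 volume.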

CT26 [12] = test: Antitumor activity against mouse CT26 cells implanted in BALB/c mouse syngeneic model assessed as tumor growth inhibition at 0.5 mg/kg, ip administered daily starting from day 10 post inoculation and measured on day 18 (reference value: 0%); format: functional; conditions: CT26, 216 h, time 9 day, read-out: TGI; how it was run: as §3
[13] = Toxicity in BALB/c syngenic mouse bearing CT26 cells assessed as improvement in animal survival at 0.5 mg/kg, ip administered daily starting from day 10 post inoculation and measured on day 18; format: organism-based; conditions: in vivo, 216 h, time 9 day
How it was run: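 Male and female Balb/c mice (4 of each per group) with about 1×10^6 CT26 cells implanted subcutaneously in the right flank. Grouped when tumours reached 200-250 mm3. Dosed 0.5 mg/kg i.p. daily from day 10 to day 18; saline i.p. as negative control. Caliper volume = 1/2 × length × width². Survival curves recorded.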

Homo sapiens = species on record: Homo sapiens; test: Antiproliferative activity against human DU-145 cells cocultured with PBMC cells at 10 uM incubated for 24 hrs by CellTiter-Glo luminescent cell viability assay; format: functional, cell-based
[14] = Stability of the compound in human serum assessed as drug degradation measured after 3 hrs by LC-MS/MS analysis; format: ADME, cell-free; how it was run: as §2
[15] = Stability of the compound in human serum assessed as compound remaining measured after 3 hrs by LC-MS/MS analysis relative to control; format: ADME, cell-free; conditions: read-out: Stability; how it was run: as §2

T1 sequence (Q15116 whole entry): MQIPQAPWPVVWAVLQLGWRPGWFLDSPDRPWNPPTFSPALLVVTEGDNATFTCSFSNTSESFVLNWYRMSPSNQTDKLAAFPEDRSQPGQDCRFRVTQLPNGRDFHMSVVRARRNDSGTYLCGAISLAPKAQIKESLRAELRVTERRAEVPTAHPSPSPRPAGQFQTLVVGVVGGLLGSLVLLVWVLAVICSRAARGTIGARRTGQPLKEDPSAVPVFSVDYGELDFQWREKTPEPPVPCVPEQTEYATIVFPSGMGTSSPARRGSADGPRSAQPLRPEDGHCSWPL
T1 sequence (Q9NZQ7 whole entry): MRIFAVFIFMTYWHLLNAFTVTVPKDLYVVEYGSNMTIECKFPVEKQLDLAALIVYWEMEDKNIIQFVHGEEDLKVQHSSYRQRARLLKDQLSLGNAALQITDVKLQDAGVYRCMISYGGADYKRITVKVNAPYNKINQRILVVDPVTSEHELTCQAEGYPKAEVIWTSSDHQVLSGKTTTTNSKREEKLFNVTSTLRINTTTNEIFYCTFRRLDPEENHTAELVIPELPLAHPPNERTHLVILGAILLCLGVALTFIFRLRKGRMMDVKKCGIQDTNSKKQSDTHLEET
Sequence of Programmed cell death 1 ligand 1 (Homo sapiens) (Q9NZQ7 whole entry): as above
Sequence of Programmed cell death protein 1/Programmed cell death 1 ligand 1 (Mus musculus, UniProt Q9EP73) (Q9EP73 whole entry): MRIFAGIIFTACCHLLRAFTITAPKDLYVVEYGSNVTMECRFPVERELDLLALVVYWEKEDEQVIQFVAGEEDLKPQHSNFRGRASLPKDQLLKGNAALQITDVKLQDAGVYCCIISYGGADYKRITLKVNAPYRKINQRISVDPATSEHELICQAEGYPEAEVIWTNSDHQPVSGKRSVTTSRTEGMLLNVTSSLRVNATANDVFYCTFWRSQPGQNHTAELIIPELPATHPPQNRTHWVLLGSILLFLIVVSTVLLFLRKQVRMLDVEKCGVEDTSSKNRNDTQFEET
Sequence of Programmed cell death protein 1/Programmed cell death 1 ligand 1 (Mus musculus, UniProt Q9EP73) (Q02242 whole entry, further chain): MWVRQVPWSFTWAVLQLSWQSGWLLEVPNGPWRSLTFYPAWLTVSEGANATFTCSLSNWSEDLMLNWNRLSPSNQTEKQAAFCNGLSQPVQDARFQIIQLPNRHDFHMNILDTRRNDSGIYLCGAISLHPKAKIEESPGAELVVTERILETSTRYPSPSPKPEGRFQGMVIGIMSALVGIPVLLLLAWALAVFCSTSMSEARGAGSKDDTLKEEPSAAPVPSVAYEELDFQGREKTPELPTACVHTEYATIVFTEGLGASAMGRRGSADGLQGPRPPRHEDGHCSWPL

Row | Molecule | IC50 [1] | IC50 [2] | IC50 [3] | Activity [4] | Activity [5] | Activity [6] | Activity [7] | Activity [8] | Activity [9] | half-life [10] | Activity (CT26 [11]) | inhibition in vivo at 0.5 mg/kg (CT26 [12]) | Activity [13] | Activity (Homo sapiens) | Drug degradation [14] | remaining at 3 h [15]
1 | CC(=O)N[C@H]1CSSC[C@@H](C(N)=O)NC(=O)[C@H](CC(N)=O)NC(=O)[C@H](CC(C)C)NC(=O)[C@H](CC(N)=O)NC(=O)[C@H](Cc2c[nH]c3ccccc23)NC(=O)[C@H]([C@@H](C)O)NC(=O)[C@H](Cc2ccc(O)cc2)NC(=O)[C@H](Cc2ccc(O)cc2)NC(=O)[C@H](CO)NC(=O)[C@H](CCCNC(=N)N)NC(=O)[C@H](Cc2c[nH]cn2)NC1=O (Ac-CHRSYYTWNLNC-NH2; disulfide 1-12) | 180 nM | 552 nM | 119 nM | Active | Active | Active | 12.2% | 1.7% | 1.5% | 38.1 min | Active | 60.6% | Toxic | Active |  | 
2 | H-WHRSYYTWNLNT-OH |  | 4280 nM |  | Active | Active | Active | 14.5% | 1.4% | 1.5% |  |  | 16.3% | Non-Toxic |  | Active | 
3 | CC(=O)N[C@H]1CSSC[C@@H](C(=O)N[C@@H](Cc2c[nH]c3ccccc23)C(=O)N[C@@H](CC(N)=O)C(=O)N[C@@H](CC(C)C)C(=O)N[C@@H](CC(N)=O)C(=O)N[C@H](C(N)=O)[C@@H](C)O)NC(=O)[C@H](Cc2ccc(O)cc2)NC(=O)[C@H](Cc2ccc(O)cc2)NC(=O)[C@H](CO)NC(=O)[C@H](CCCNC(=N)N)NC(=O)[C@H](Cc2c[nH]cn2)NC1=O (Ac-CHRSYYCWNLNT-NH2; disulfide 1-7) | 440 nM | 464 nM | 143 nM | Active | Active | Active | 10.6% | 1.5% | 1.3% | 70.8 min | Active | 33% | Toxic | Active |  | 25%
